Measurements published in ChEMBL document CHEMBL1155689, “Evaluation of the total peroxyl radical-scavenging capacity of flavonoids: structure-activity relationships” (J Nat Prod, 2000).

Columns and labels:
[1] = Antioxidant scavenging activity against 2,2'-azobis-amidinopropane-induced peroxyl radicals assessed as total oxyradical scavenging capacity; assay type: physicochemical; set-up: unit not given here
Outline: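 Peroxyl radicals from thermal homolysis of ABAP at 39 °C, with 0.1 mM KMBA and 10 mM ABAP (final) in 100 mM potassium phosphate, pH 7.4. Ethylene in the headspace was measured by GC at 12-min intervals over 60 min. TOSC = 100 − (∫sample/∫control area × 100). rTOSC is the slope of the TOSC vs concentration regression within the linear range.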

[2] = Antioxidant scavenging activity against 2,2'-azobis-amidinopropane-induced peroxyl radicals assessed as total oxyradical scavenging capacity relative to Trolox; assay type: physicochemical
Outline: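 Uses the same ABAP/KMBA ethylene-GC assay: 39 °C, 0.1 mM KMBA, 10 mM ABAP, pH 7.4 phosphate, 60-min time course. TOSC comes from the areas under the kinetic curves, and rTOSC from the slope of TOSC against concentration. Comparative TOSC (cTOSC) expresses each rTOSC relative to the Trolox benchmark.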

| Compound | Activity [1] | Activity [2] |
| --- | --- | --- |
| COc1cc(-c2cc(=O)c3c(O)c(OC)c(OC)c(OC)c3o2)ccc1O | 4.53 | 0.81 |
| O=c1c(O)c(-c2ccc(O)c(O)c2)oc2cc(O)cc(O)c12 [QUERCETIN] | 40.32 | 7.17 |
| COc1cc(-c2cc(=O)c3c(O)c(O)c(OC)c(OC)c3o2)ccc1O | 8.53 | 1.52 |

More lines, now with the values ahead:

| Activity [1] | Activity [2] | Compound |
| --- | --- | --- |
| 5.62 | – | Cc1c(C)c2c(c(C)c1O)CCC(C)(C(=O)O)O2 (stereo unspecified) [TROLOX] |
| 1.55 | 0.28 | COc1ccc(-c2oc3cc(OC)c(OC)c(O)c3c(=O)c2OC)cc1OC [ARTEMETIN] |
| 28.96 | 5.15 | C[C@@H]1O[C@@H](OC[C@H]2O[C@@H](Oc3c(-c4ccc(O)c(O)c4)oc4cc(O)cc(O)c4c3=O)[C@H](O)[C@@H](O)[C@@H]2O)[C@H](O)[C@H](O)[C@H]1O [RUTIN] |
